Test system: HT-29
Assay: Growth inhibition of human HT-29 cell
Format: functional, cell-based
Outline: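 Human colon carcinoma HT-29 cells (Apc-null, wild-type β-catenin) incubated with varying concentrations of each compound for 3 days at 37°C; growth inhibition measured.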

## N#Cc1ccc(/C=C/C(=O)c2ccccc2)cc1
  IC50: 3.7 µM

From ChEMBL document CHEMBL1287738, “Synthesis and biological evaluation of retinoid-chalcones as inhibitors of colon cancer cell growth” (Bioorg Med Chem Lett, 2010)
